The source made the active and inactive calls. The calls are words filed in the database; no cut-off is given here.
How the values were obtained:
Calf thymus DNA [1] = assay: Binding affinity to calf thymus DNA assessed as hypochromism by UV-vis spectroscopy; conditions: Bos taurus
SK-MEL-28 = assay: Antiproliferative activity against human SKMEL-28 cells assessed as cell viability measured after 4 days by MTT assay; assay type: functional, cell-based; conditions: SK-MEL-28, 96 h
Procedure, shortened: (§1)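 Leukemia/lymphoma cells (RPMI 1640, 10% FCS) resuspended at 1 × 10⁵ cells/mL with serial drug dilutions and read by MTT after 96 h at 37 °C. Solid-tumor cells (own media, 10% FCS) were seeded at 5 × 10⁴ cells/mL, allowed 16 h to adhere, then dosed and read by MTT 4 days later. IC50 was derived by linear regression of growth as % of untreated controls.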

G-361 = assay: Antiproliferative activity against human G-361 cells assessed as cell viability measured after 4 days by MTT assay; assay type: functional, cell-based; conditions: G-361, 96 h
Procedure, shortened: as §1

HT-29 = assay: Antiproliferative activity against human HT-29 cells assessed as cell viability measured after 4 days by MTT assay; assay type: functional, cell-based; conditions: HT-29, 96 h
Procedure, shortened: as §1

ACHN = assay: Antiproliferative activity against human ACHN cells assessed as cell viability measured after 4 days by MTT assay; assay type: functional, cell-based; conditions: 96 h
Procedure, shortened: as §1

CCRF-SB = assay: Antiproliferative activity against human CCRF-SB cells assessed as cell viability measured after 4 days by MTT assay; assay type: functional, cell-based; conditions: 96 h
Procedure, shortened: as §1

MCF7 [2] = assay: Antiproliferative activity against human MCF7 cells assessed as cell viability measured after 4 days by MTT assay; assay type: functional, cell-based; conditions: MCF7, 96 h
Procedure, shortened: as §1

CCRF-CEM = assay: Antiproliferative activity against human CCRF-CEM cells assessed as cell viability measured after 4 days by MTT assay; assay type: functional, cell-based; conditions: 96 h
Procedure, shortened: as §1

MT4 = assay: Antiproliferative activity against human MT-4 cells assessed as cell viability measured after 4 days by MTT assay; assay type: functional, cell-based; conditions: MT4, 96 h
Procedure, shortened: as §1

HeLa = assay: Antiproliferative activity against human HeLa cells assessed as cell viability measured after 4 days by MTT assay; assay type: functional, cell-based; conditions: 96 h
Procedure, shortened: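 Solid-tumor cells (own media, 10% FCS) were seeded at 5 × 10⁴ cells/mL, allowed 16 h to adhere, then dosed and read by MTT 4 days later. IC50 was derived by linear regression of growth as % of untreated controls.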

Calf thymus DNA [3] = assay: Binding affinity to calf thymus DNA assessed as red shift by UV-vis spectroscopy; assay type: nucleic-acid assay; parameters: unit not given here; conditions: Bos taurus
Procedure, shortened: (§2)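 ctDNA held at 0.2 mM in phosphate buffer pH 7 and titrated with drug from […]. UV-vis spectra recorded in a 1 cm quartz cuvette. Binding constant was taken by the mole-ratio method from optical density changes at 260 nm, using a double reciprocal plot.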

Calf thymus DNA [4] = assay: Binding affinity to calf thymus DNA assessed as isosbestic point by UV-vis spectroscopy; assay type: nucleic-acid assay; conditions: Bos taurus
Procedure, shortened: as §2

Calf thymus DNA [5] = assay: Binding affinity to calf thymus DNA assessed as lamda max by UV-vis spectroscopy; assay type: nucleic-acid assay; conditions: Bos taurus
Procedure, shortened: as §2

[6] = molecular target: DNA topoisomerase 2-alpha (Homo sapiens) (UniProt P11388); assay: Inhibition of human topoisomerase 2alpha mediated pBR322 DNA relaxation at 2 uM by agarose gel electrophoresis relative to control
[7] = molecular target: DNA topoisomerase 2-alpha (Homo sapiens) (UniProt P11388); assay: Poison activity at human topo2alpha assessed as induction of accumulation of topo-2/DNA cleavage complex formation at 1 to 5 uM using […] plasmid incubated for 10 mins by agarose gel electrophoresis; conditions: dose 1-5 µM
Procedure, shortened: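 Supercoiled pBR322 incubated with purified Topo IIα and drug for 10 min at 30 °C. Stopped with 0.35% SDS plus 0.3 mg/mL proteinase K (final), then 1 h at 56 °C. Products run on 1.2% agarose gels containing EtBr. Linear DNA quantified by gel densitometry; averages of three independent experiments.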

DNA [8] = assay: Binding affinity at Escherichia coli pBR322 DNA assessed as unwinding of supercoiled DNA at 10 uM incubated for 10 mins in presence of human topoisomerase 1 by agarose gel based electrophoresis; assay type: nucleic-acid assay
Procedure, shortened: (§3)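 Intercalation assay with relaxed pBR322 (300 ng) and 2 units human Topo I in 50 mM Tris-HCl pH 7.5, 2.5 mM MgCl₂, 0.5 mM DTT and 50 µg/mL BSA, run 10 min at 37 °C. Stopped by phenol/chloroform/isoamyl alcohol extraction. Products run on 1.2% agarose in TAE, 2 V/cm for 15 h, then EtBr-stained. EtBr served as control; three independent experiments.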

[9] = molecular target: DNA topoisomerase 2-alpha (Homo sapiens) (UniProt P11388); assay: Inhibition of human topoisomerase 2alpha mediated pBR322 DNA relaxation at 1 uM by agarose gel electrophoresis relative to control
DNA [10] = assay: Binding affinity at Escherichia coli pBR322 DNA assessed as unwinding of supercoiled DNA at 0.1 uM incubated for 10 mins in presence of human topoisomerase 1 by agarose gel based electrophoresis; assay type: nucleic-acid assay
Procedure, shortened: as §3

MCF7 [11] = assay: Induction of cell cycle arrest in human MCF7 cells assessed as accumulation of cells at G0/G1 phase at 0.1 uM after 12 hrs by flow cytometry (reference value: 51.7%); assay type: functional
Procedure, shortened: (§4)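 MCF-7 cells exposed continuously to vehicle or 0.1 µM drug for 12, 24 and 48 h. Cell cycle distribution was assessed by flow cytometry.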

[12] = molecular target: DNA topoisomerase 2-alpha (Homo sapiens) (UniProt P11388); assay: Inhibition of human topoisomerase 2alpha mediated pBR322 DNA relaxation at 0.7 uM by agarose gel electrophoresis relative to control
MCF7 [13] = assay: Induction of DNA damage in human MCF7 cells assessed as increase tail length at 1 to 10 uM after 24 hrs by comet assay; assay type: functional, cell-based; conditions: dose 1-10 µM
Procedure, shortened: (§5)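 About 1 × 10⁵ MCF-7 cells seeded; after 24 h, drug added for 24 h, with 10 µM VP-16 as positive control. Alkaline comet assay: lysis 1 h at 4 °C at pH 10, unwinding at pH 13, then electrophoresis at 30 V for 15 min. Slides neutralized, PI-stained and imaged by fluorescence microscopy at 10×. Tail lengths were taken from randomly selected cells.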

MCF7 [14] = assay: Induction of cell cycle arrest in human MCF7 cells assessed as accumulation of cells at S phase at 0.1 uM after 48 hrs by flow cytometry (reference value: 31.3%); assay type: functional
Procedure, shortened: as §4

MCF7 [15] = assay: Induction of cell cycle arrest in human MCF7 cells assessed as accumulation of cells at G0/G1 phase at 0.1 uM after 48 hrs by flow cytometry (reference value: 51.7%); assay type: functional
Procedure, shortened: as §4

[16] = molecular target: DNA topoisomerase 2-alpha (Homo sapiens) (UniProt P11388); assay: Inhibition of human topoisomerase 2alpha mediated pBR322 DNA relaxation at 1.5 uM by agarose gel electrophoresis relative to control
MCF7 [17] = assay: Induction of DNA damage in human MCF7 cells assessed as increase tail length at 10 uM after 24 hrs by comet assay (reference value: 8%); assay type: functional
Procedure, shortened: as §5

MCF7 [18] = assay: Induction of DNA damage in human MCF7 cells assessed as increase in gammaH2AX foci at 5 to 10 uM measured after 0.5 to 3 hrs by Western blot analysis; assay type: functional, cell-based; conditions: dose 5-10 µM, time 0.5-3 hrs
Procedure, shortened: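 MCF-7 cells were treated for 0.5, 1 and 3 h, washed with ice-cold PBS and lysed in RIPA buffer containing PMSF and protease inhibitors. Lysates run on SDS-PAGE, blotted to PVDF and probed for H2AX, with β-actin as loading control. Detection by HRP secondary antibody and enhanced chemiluminescence.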

MCF7 [19] = assay: Induction of cell cycle arrest in human MCF7 cells assessed as accumulation of cells at G2/M phase at 0.1 uM after 24 hrs by flow cytometry (reference value: 17%); assay type: functional
Procedure, shortened: as §4

MCF7 [20] = assay: Induction of cell cycle arrest in human MCF7 cells assessed as accumulation of cells at S phase at 0.1 uM after 12 hrs by flow cytometry (reference value: 31.3%); assay type: functional
Procedure, shortened: as §4

MCF7 [21] = assay: Induction of cell cycle arrest in human MCF7 cells assessed as accumulation of cells at G2/M phase at 0.1 uM after 48 hrs by flow cytometry (reference value: 17%); assay type: functional
Procedure, shortened: as §4

MCF7 [22] = assay: Induction of cell cycle arrest in human MCF7 cells assessed as accumulation of cells at S phase at 0.1 uM after 24 hrs by flow cytometry (reference value: 31.3%); assay type: functional
Procedure, shortened: as §4

MCF7 [23] = assay: Induction of cell cycle arrest in human MCF7 cells assessed as accumulation of cells at G2/M phase at 0.1 uM after 12 hrs by flow cytometry (reference value: 17%); assay type: functional
Procedure, shortened: as §4

MCF7 [24] = assay: Induction of cell cycle arrest in human MCF7 cells assessed as accumulation of cells at G0/G1 phase at 0.1 uM after 24 hrs by flow cytometry (reference value: 51.7%); assay type: functional
Procedure, shortened: as §4

[25] = molecular target: DNA topoisomerase 2-beta (Homo sapiens) (UniProt Q02880); assay: Poison activity at topo2beta (unknown origin) assessed as induction of accumulation of topo-2/DNA cleavage complex formation by agarose gel electrophoresis
DNA topoisomerase 2-beta (Homo sapiens), sequence (Q02880 whole entry): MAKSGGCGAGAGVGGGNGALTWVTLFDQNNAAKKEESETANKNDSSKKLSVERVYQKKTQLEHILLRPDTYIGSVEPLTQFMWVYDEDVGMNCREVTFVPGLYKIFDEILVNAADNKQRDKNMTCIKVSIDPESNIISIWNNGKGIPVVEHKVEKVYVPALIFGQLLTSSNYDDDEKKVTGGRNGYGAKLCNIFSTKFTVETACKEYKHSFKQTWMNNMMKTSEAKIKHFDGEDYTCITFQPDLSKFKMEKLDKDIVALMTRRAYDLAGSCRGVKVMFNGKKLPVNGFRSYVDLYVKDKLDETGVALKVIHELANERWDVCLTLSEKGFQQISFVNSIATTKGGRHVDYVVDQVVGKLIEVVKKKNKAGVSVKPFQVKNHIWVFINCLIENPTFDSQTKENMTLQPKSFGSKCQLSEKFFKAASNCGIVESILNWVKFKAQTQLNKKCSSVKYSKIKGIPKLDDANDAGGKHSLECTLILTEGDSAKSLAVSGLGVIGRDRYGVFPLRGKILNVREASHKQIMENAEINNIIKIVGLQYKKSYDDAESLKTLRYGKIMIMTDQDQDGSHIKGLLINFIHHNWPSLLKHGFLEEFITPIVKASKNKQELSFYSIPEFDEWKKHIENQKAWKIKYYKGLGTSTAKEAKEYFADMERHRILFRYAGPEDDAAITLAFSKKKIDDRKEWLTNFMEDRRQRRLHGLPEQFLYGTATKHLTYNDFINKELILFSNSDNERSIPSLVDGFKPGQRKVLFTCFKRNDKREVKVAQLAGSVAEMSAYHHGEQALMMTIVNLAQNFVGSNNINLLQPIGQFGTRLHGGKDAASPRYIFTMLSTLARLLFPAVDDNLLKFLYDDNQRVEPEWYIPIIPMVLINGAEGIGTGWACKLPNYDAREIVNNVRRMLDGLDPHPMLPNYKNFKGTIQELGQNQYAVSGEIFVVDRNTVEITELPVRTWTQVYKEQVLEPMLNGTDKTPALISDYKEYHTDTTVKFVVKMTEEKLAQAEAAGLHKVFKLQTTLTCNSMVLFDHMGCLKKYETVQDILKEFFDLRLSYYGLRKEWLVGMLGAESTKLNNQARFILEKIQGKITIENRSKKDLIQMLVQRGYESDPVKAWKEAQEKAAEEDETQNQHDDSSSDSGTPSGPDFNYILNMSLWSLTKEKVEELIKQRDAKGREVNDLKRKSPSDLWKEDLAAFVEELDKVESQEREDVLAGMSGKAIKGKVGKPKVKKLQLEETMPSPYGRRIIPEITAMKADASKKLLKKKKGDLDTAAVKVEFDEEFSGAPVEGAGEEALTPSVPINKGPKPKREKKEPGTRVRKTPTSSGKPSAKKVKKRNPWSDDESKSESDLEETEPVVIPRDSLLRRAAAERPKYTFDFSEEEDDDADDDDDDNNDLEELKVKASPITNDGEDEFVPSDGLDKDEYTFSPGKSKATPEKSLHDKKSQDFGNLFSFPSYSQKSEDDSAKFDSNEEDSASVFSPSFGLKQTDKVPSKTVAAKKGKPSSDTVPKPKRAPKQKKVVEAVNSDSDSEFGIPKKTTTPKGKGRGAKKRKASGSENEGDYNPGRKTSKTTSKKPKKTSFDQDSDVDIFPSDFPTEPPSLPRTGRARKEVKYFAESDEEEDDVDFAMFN

DNA topoisomerase 2-alpha (Homo sapiens), sequence (P11388 whole entry): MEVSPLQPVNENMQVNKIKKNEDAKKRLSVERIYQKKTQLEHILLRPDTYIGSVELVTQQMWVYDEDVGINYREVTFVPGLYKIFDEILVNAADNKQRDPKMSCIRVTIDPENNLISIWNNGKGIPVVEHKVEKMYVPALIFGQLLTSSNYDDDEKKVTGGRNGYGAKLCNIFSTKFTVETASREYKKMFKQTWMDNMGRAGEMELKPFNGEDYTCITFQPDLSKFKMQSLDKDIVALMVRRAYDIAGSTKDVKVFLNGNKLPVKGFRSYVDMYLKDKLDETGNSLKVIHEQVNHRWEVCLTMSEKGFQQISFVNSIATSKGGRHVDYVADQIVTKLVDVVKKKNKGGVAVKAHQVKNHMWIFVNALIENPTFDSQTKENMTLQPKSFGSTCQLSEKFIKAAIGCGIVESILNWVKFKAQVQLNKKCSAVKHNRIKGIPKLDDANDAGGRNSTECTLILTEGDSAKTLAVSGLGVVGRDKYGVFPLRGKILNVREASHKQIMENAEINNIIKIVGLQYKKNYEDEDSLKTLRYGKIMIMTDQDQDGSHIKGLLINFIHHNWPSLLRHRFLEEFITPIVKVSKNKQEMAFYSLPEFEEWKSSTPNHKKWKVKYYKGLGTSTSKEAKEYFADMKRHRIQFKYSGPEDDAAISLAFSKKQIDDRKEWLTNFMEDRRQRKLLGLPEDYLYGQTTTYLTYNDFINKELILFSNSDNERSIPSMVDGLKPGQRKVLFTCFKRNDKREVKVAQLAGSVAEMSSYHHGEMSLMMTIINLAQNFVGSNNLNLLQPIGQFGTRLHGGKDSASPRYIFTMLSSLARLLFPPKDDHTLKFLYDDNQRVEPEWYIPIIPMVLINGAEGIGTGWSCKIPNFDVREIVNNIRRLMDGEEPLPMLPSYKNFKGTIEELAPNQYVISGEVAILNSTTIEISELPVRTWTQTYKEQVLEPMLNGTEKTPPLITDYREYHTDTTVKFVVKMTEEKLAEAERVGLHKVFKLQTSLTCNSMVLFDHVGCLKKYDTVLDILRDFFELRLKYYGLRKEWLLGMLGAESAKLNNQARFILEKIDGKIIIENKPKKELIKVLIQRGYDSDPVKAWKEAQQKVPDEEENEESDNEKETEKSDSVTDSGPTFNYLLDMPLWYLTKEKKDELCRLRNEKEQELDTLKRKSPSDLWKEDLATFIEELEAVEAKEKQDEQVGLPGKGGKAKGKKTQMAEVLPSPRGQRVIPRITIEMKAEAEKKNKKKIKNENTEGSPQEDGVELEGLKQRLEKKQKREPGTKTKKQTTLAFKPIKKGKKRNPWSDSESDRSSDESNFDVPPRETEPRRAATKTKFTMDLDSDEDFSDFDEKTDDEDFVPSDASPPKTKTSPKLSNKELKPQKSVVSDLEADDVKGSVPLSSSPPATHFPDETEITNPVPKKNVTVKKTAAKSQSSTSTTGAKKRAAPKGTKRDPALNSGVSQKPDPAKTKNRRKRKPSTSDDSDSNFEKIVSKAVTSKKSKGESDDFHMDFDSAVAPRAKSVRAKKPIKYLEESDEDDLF

| SMILES | Activity (Calf thymus DNA [1]) | IC50 (SK-MEL-28) | IC50 (HT-29) | IC50 (ACHN) | IC50 (CCRF-SB) | IC50 (MCF7 [2]) | IC50 (CCRF-CEM) | IC50 (HeLa) | Activity (Calf thymus DNA [3]) | Activity (Calf thymus DNA [4]) | Activity (Calf thymus DNA [5]) | IC50 (G-361) | IC50 (MT4) | also measured |
| --- | --- | --- | --- | --- | --- | --- | --- | --- | --- | --- | --- | --- | --- | --- |
| COc1cccc2c1C(=O)c1c(O)c3c(c(O)c1C2=O)C[C@@](O)(C(=O)CO)C[C@@H]3O[C@H]1C[C@H](N)[C@H](O)[C@H](C)O1 [DOXORUBICIN] |  |  |  |  |  |  | 20 nM |  |  |  |  |  |  |  |
| N[C@@H](CCCCNC(=O)c1ccc2nc3c4ncccc4c(=O)cc-3oc2c1)C(=O)O | 17% | 80 nM | 100 nM | 70 nM | 160 nM | 120 nM | 150 nM | 100 nM | 461 | 320 nm | 459 | 90 nM | 200 nM |  |
| O=c1cc2oc3ccccc3nc-2c2cccnc12 |  |  |  |  |  | 230 nM |  |  |  |  |  |  |  |  |

Now from value to compound, other results behind:

| Activity (Calf thymus DNA [1]) | IC50 (SK-MEL-28) | IC50 (HT-29) | IC50 (ACHN) | IC50 (CCRF-SB) | IC50 (MCF7 [2]) | IC50 (CCRF-CEM) | IC50 (HeLa) | Activity (Calf thymus DNA [3]) | Activity (Calf thymus DNA [4]) | Activity (Calf thymus DNA [5]) | SMILES | IC50 (G-361) | IC50 (MT4) | also measured |
| --- | --- | --- | --- | --- | --- | --- | --- | --- | --- | --- | --- | --- | --- | --- |
| 26% | 60 nM | 100 nM | 60 nM | 80 nM | 50 nM | 17 nM | 50 nM | 455 | 297 nm | 451 | NCCCC[C@H](NC(=O)c1ccc2nc3c4ncccc4c(=O)cc-3oc2c1)C(=O)O | 50 nM | 200 nM |  |
| 28 | 2 nM | 3 nM | 8 nM | 20 nM | 7 nM | 20 nM | 5 nM | 447 | 395 nm | 443 | NCCCC[C@H](NC(=O)c1ccc2nc3c4cccnc4c(=O)cc-3oc2c1)C(=O)O | 1 nM | 10 nM | inhibition [6]: 100%; Activity [7]: Active; Activity (DNA [8]): Active; inhibition [9]: 50%; Activity (DNA [10]): Active |
| 58% | 2 nM | 4 nM | 5 nM | 5 nM | 3 nM | 3 nM | 5 nM | 448 | 340 nm | 443 | N[C@@H](CCCCNC(=O)c1ccc2nc3c4cccnc4c(=O)cc-3oc2c1)C(=O)O | 6 nM | 6 nM | Activity (MCF7 [11]): 51.71%; inhibition [12]: 50%; Activity [7]: Active; Activity (MCF7 [13]): Active; Activity (MCF7 [14]): 8.73%; Activity (DNA [8]): Active; Activity (MCF7 [15]): 42.5%; inhibition [16]: 100%; Activity (MCF7 [17]): 50%; Activity (MCF7 [18]): Active; Activity (MCF7 [19]): 26%; Activity (DNA [10]): Active; Activity (MCF7 [20]): 30.5%; Activity (MCF7 [21]): 48.77%; Activity (MCF7 [22]): 26%; Activity (MCF7 [23]): 17.8%; Activity (MCF7 [24]): 48%; Activity [25]: inactive |
| 19% | 210 nM | 200 nM | 80 nM | 160 nM | 100 nM | 160 nM | 100 nM | 447 | 280 nm | 445 | NCCCC[C@H](NC(=O)c1ccc2oc3cc(=O)c4cccnc4c-3nc2c1)C(=O)O | 50 nM | 200 nM |  |

— ChEMBL document CHEMBL4706487, “Antitumor agents 7. Synthesis, antiproliferative activity and molecular modeling of new l-lysine-conjugated pyridophenoxazinones as potent DNA-binding ligands and topoisomerase IIα inhibitors” (Eur J Med Chem, 2020)
